# Only some compounds are listed: those with a hit (about 1.5% of all), similar ones and a draw of the others.
# APJ antag: antagonists of human APJ apelin receptor; P35414; AID 2521; 330,000 compounds, 0.32% hits; CHO-K1 APJ beta-arrestin complementation, luminescence; inhibition, % at 20 µM;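 active means inhibition above about 40% at 20 µM, limit read from the data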;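 further: cells challenged with 10 nM apelin-13 agonist together with compound; plate controls were apelin-13 plus DMSO wells for no effect and DMSO wells lacking apelin-13 for full effect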
# CCR6 antagonist: CCR6 (human) receptor antagonism; AID 493098; CHO-K1 CCR6 PathHunter beta-arrestin, luminescence, CCL20-stimulated; 340,000 compounds, 0.49% hits; inhibition, % at 20 µM;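 active means compounds whose inhibition of the agonist-driven luminescence signal at 20 µM reaches about 50%, limit read from the data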;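 further: cells stimulated with CCL20 at 14 nM final; plate controls were DMSO with CCL20 for no effect and DMSO without agonist for full effect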
# NTR1 agonist: agonists of human neurotensin receptor NTR1; P30989; NTR1-U2OS beta-arrestin-GFP spot imaging, agonist mode; activation, % at 20 µM; 330,000 compounds, 0.17% hits;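 active means activation at or above 40% of the spot to cytoplasm intensity ratio, with at least 20 cells analyzed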;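 further: 0% = DMSO without peptide and 100% = 100 nM NTR1 peptide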
# m5-HT2A agonist: activates the mouse 5-HT2A serotonin receptor. 360,000 compounds, 0.66% hits. activation, % at 7.6 µM. CHO-K1 mHTR2A beta-arrestin complementation, luminescence; percent of 30 µM serotonin response. P35363;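 active means activation above a run cutoff, the mean activation of all tested compounds plus 3 SD, cut at about 14% in these data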;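 further: 0% = plate median of compound wells and 100% = 30 µM serotonin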
# CXCR6 block: inhibitors of human CXCR6 receptor | inhibition, % at 20 µM | O00574 | 360,000 compounds, 0.36% hits | CHO-K1 PathHunter CXCR6 beta-arrestin, luminescence; in the data active means inhibition above about 34%, passing the limit was not always enough;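 further: antagonist mode with CXCL16 agonist at 10 nM final; 0% = 10 nM CXCL16 with DMSO and 100% = unstimulated wells without agonist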
# Target sequence (O00574 whole entry, looked up): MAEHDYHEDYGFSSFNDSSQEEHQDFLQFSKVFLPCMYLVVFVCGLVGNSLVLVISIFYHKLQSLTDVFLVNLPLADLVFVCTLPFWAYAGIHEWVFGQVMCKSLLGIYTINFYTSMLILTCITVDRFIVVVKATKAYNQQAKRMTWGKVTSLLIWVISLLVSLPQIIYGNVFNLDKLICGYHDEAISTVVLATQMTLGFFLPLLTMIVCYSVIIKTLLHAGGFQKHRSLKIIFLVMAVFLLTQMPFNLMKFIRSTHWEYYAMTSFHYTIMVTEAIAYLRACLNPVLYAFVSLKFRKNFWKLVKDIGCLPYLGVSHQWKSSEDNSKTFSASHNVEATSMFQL
# APJ agonist: activates the human apelin receptor APJ. activation, % at 20 µM. CHO-K1 APJ PathHunter beta-arrestin, luminescence; 0% DMSO wells, 100% apelin. 330,000 compounds, 0.11% hits;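 active means activation more than six SD over the plate average, tested at 20 µM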;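 further: 0% = DMSO alone and 100% = apelin-13 at 10 nM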
#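 Test system – PathHunter CHO-K1 APJ (AGTRL-1) beta-arrestin reporter cells · Input – 1000 cells/well · Compound – single test compound dose, 20 µM final, 1% DMSO · Times – compound stimulation 90 min at 25 °C, detection 60 min · Technique – beta-gal luminescence · Read-out basis – APJ–arrestin association signal · Control set – negative DMSO alone, positive Apelin-13 at 10 nM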
# CXCR6 confirm: CXCR6 antagonism confirmation, single concentration; CHO-K1 CXCR6 PathHunter beta-arrestin, luminescence; shares compounds with CXCR6 block; 700 compounds, 65% hits; inhibition, % at 20 µM;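 active means mean inhibition over four retests above 40%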;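 further: receptor stimulated with 10 nM CXCL16 agonist; beta-galactosidase fragment complementation upon beta-arrestin recruitment to receptor; plate controls were CXCL16 plus DMSO for no effect and DMSO without CXCL16 for full effect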
# * hit, by the source's call; · = no result shown.
SMILES,APJ antag,CCR6 antagonist,NTR1 agonist,m5-HT2A agonist,CXCR6 block,APJ agonist,CXCR6 confirm
CC(C)C[C@H](NC(=O)c1nc[nH]c1C(=O)N1CCc2ccccc2C1)C(=O)OCc1ccccc1,11,13,16,1,12,-2,·
O=C(Nc1nnc(-c2cccs2)o1)c1cccc(Oc2ccccc2)c1,-45,34,2,-2,44*,-3,37
CCC1NC(=O)c2cc3ccccc3cc2-n2c1nc1cc(C)cc(C)c1c2=O (centres undefined),·,·,·,6,60*,·,7
Cc1ccc(Cc2cnc(N3C(=N)SC(C)C3=O)s2)cc1 (centres undefined),22,·,4,-1,53*,-2,70*
Cc1ccc(S(=O)(=O)N2C[C@H]3[C@H]4C(=O)N(Cc5ccccc5)C(=O)[C@H]4CC(=O)[C@H]3[C@@H]2c2ccccc2F)cc1,·,·,·,-3,-5,·,·
COc1ccc(Nc2cc(C)nc(N3CCN(C(=O)c4ccc5c(c4)OCO5)CC3)n2)cc1,1,7,3,-2,2,3,·
Cc1cc(C(=O)NNc2ccc(Cl)cc2)no1,24,18,-1,2,8,-6,·
COc1ccc(NC(=S)NNc2ccc([N+](=O)[O-])cc2S(=O)(=O)Nc2ccc(C)cc2C)cc1,1,77*,2,2,49*,0,56*
C=CCNC(=O)C1CC1(c1cccc(C)c1)c1cccc(C)c1 (centres undefined),4,21,3,2,-3,-2,·
CN[C@H](C)C(=O)NC[C@H]1O[C@@H](n2ccc(N)nc2=O)[C@H](O)[C@@H]1O,·,·,·,5,2,·,·
Cc1c(C(=O)Nc2cccnc2)oc2ccc(Br)cc12,3,14,4,-6,-11,-2,·
Cc1ccc(C(=O)NNC(=S)NC(=O)c2ccccc2)cc1,12,·,2,-9,36*,-5,44*
O=C(Nc1ccccc1Oc1ccccc1)[C@@H]1O[C@H](CO)[C@H](O)[C@H](O)[C@H]1O,·,·,·,-8,57*,·,71*
CCCCCNCC(=O)Nc1cccc(C(=O)Nc2cccc(C(F)(F)F)c2)c1,-28,-6,18,0,-4,-3,·
COc1ccc(S(=O)(=O)N(C)CC(=O)Nc2ccccc2OC)cc1C,0,-15,0,-2,2,-2,·
O=C(/C=C/c1cccc([N+](=O)[O-])c1)c1ccc([N+](=O)[O-])o1,·,105*,·,1,95*,·,98*
FC(F)(F)c1cnc(NNC(=S)Nc2ccccc2)c(Cl)c1,·,·,·,-17,73*,·,74*
CCOc1ccc(N(CC(=O)Nc2ccccc2C(=O)N2CCOCC2)S(=O)(=O)c2ccc(F)cc2)cc1,3,3,4,-1,70*,-4,-5
CNC[C@@H](CC1CCCCC1)NC[C@H](CC(C)C)NCCc1cccc(C(F)(F)F)c1,15,41,10,4,42*,-8,37
O=C(C(=Cc1ccc(F)cc1)C(=O)c1ccccc1)c1ccccc1,·,·,·,-8,42*,·,58*
Cc1cccc(Cc2cnc(N3C(=N)SC(C)C3=O)s2)c1 (centres undefined),17,·,1,-6,53*,-3,73*
Cc1cc(Cl)n2c(nc3cc(F)c(F)cc32)c1C#N,·,47,·,0,44*,·,53*
CCOc1ccc2nc(NC(=O)CSC3=NCCS3)sc2c1,15,-20,2,-2,-8,-5,·
CCc1nc2c(OCCC3CCCCC3)cccn2c1N(C)C(=O)c1ccc(C)cc1,·,·,·,-11,42*,·,48*
COc1cc(CN2C(=O)C(CCc3ccccc3)ON=C2c2cnccn2)cc(OC)c1 (centres undefined),·,·,·,-9,-1,·,·
SMILES,APJ antag,CCR6 antagonist,NTR1 agonist,m5-HT2A agonist,CXCR6 block,APJ agonist,CXCR6 confirm
N#Cc1c(C#N)c(SSc2c(C#N)c(C#N)c(N)n2-c2ccccc2)n(-c2ccccc2)c1N,·,109*,·,-2,101*,·,85*
CCC(=O)c1ccc(OCC(=O)OCC(=O)N2c3ccccc3CC2C)cc1 (centres undefined),20,-2,0,1,-13,3,·
Cc1ccc(S(=O)(=O)NCC(=O)N2CCCC2)cc1,8,2,0,7,4,-2,·
C(=N\NC1=Nc2cccc3cccc1c23)/c1ccccc1,11,13,3,-2,-3,0,·
Cc1ccc(C(=O)N/C(=C/c2ccc(-c3cccc([N+](=O)[O-])c3)o2)C(=O)NC(C)(C)C)cc1,5,-14,6,12,-6,3,·
O=C(C(=Cc1ccc(F)cc1)c1ccccc1)c1ccc(O)cc1,·,13,·,-2,0,·,·
COC(=O)c1cc(CSc2nc3ccc(C)cc3[nH]2)oc1C,27,33,1,-6,43*,-6,41*
CN1CCN(CC(=O)Nc2ccc([N+](=O)[O-])cc2Br)CC1,-3,6,-1,1,-10,-2,·
COc1ccccc1CNC(=O)CCS(=O)(=O)c1ccc2c(c1)CC(C)N2C(=O)C1CC1 (centres undefined),-8,-10,-1,-2,1,-2,·
Fc1ccccc1NC(=S)NNc1ncc(C(F)(F)F)cc1Cl,37,68*,0,-3,50*,3,38
CCNC(=O)c1nc[nH]c1C(=O)NCC,-11,25,-1,-1,59*,-5,-1
CC(Oc1ccccc1)C(=O)N=C1SC2CS(=O)(=O)CC2N1CCc1ccccc1 (centres undefined),-37,5,2,-7,4,-4,·
O=C1CN(C(=O)NCC(=O)N[C@@H](Cc2ccccc2)C(=O)O)c2ccccc2N1,6,5,0,4,0,-1,·
COC(=O)CN(c1ccccc1)S(=O)(=O)c1cc(Br)ccc1OC,6,9,1,3,92*,-1,22
O=C1C=CC(=O)N1c1ccc2c(c1)C(NC(=O)C(F)(F)F)c1ccccc1-2 (centres undefined),·,108*,·,3,79*,·,32
COCC1CCCCN1C(=O)c1ccc2oc(CCc3ccccc3)nc2c1 (centres undefined),2,3,0,-5,37*,-4,22
Cc1ccc(OC(=O)CN2C(=O)c3ccccc3C2=O)cc1C,8,9,0,1,-4,-3,·
Cc1cc(OC(=O)c2cccc(Cl)c2)c([N+](=O)[O-])c(=O)[nH]1,3,-6,0,-4,-1,-5,·
CS(=O)(=O)c1ccc(C(=O)OCc2nnc(-c3ccccc3)o2)cc1[N+](=O)[O-],·,62*,·,-3,64*,·,76*
Cc1nn(-c2ccccc2)c2c1C(c1ccncc1)C(C#N)=C(N)O2 (centres undefined),-14,-1,1,-1,5,1,·
CCCCCCCCCCOC(=O)Cn1c(COc2ccc(Cl)cc2)[n+](C)c2ccccc21,37,13,29,-3,41*,-3,-8
